ChEMBL document CHEMBL3992493, “New approach of delivering cytotoxic drugs towards CAIX expressing cells: A concept of dual-target drugs” (Eur J Med Chem, 2017)
Calls of active or inactive are those of the source. The rule behind the calls is not given here.

Tests used:
[1] = target: Carbonic anhydrase 9 (Homo sapiens, UniProt Q16790); experiment: Binding affinity to recombinant human carbonic anhydrase 9 after 15 mins by stopped-flow CO2 hydration assay
[2] = tested on: MDCK; experiment: Cytotoxicity against carbonic anhydrase 9 knockdown MDCK cells assessed as reduction in cell viability after 72 hrs under normoxic condition by Alamar blue assay; format: cell-based; conditions: Canis lupus familiaris
[3] = tested on: MDCK; experiment: Cytotoxicity against MDCK cells expressing carbonic anhydrase 9 assessed as reduction in cell viability after 72 hrs under normoxic condition by Alamar blue assay; format: functional, cell-based; conditions: Canis lupus familiaris
[4] = tested on: MDCK; experiment: Cytotoxicity against carbonic anhydrase 9 knockdown MDCK cells assessed as reduction in cell viability after 72 hrs under hypoxic condition by Alamar blue assay; format: cell-based; conditions: Canis lupus familiaris
[5] = tested on: MDCK; experiment: Cytotoxicity against MDCK cells expressing carbonic anhydrase 9 assessed as reduction in cell viability after 72 hrs under hypoxic condition by Alamar blue assay; format: functional, cell-based; conditions: Canis lupus familiaris
[6] = target: Carbonic anhydrase 1 (Homo sapiens, UniProt P00915); experiment: Binding affinity to recombinant human carbonic anhydrase 1 after 15 mins by stopped-flow CO2 hydration assay
[7] = target: Carbonic anhydrase 2 (Homo sapiens, UniProt P00918); experiment: Binding affinity to recombinant human carbonic anhydrase 2 after 15 mins by stopped-flow CO2 hydration assay
[8] = target: Carbonic anhydrase 12 (Homo sapiens, UniProt O43570); experiment: Binding affinity to recombinant human carbonic anhydrase 12 after 15 mins by stopped-flow CO2 hydration assay
[9] = tested on: MDCK; experiment: Cytotoxicity against carbonic anhydrase 9 knockdown MDCK cells assessed as reduction in cell viability preincubated for 2 hrs followed by 72 hrs incubation under normoxic condition by Alamar blue assay; format: cell-based; conditions: Canis lupus familiaris
[10] = tested on: MDCK; experiment: Cytotoxicity against MDCK cells expressing carbonic anhydrase 9 assessed as reduction in cell viability preincubated for 2 hrs followed by 72 hrs incubation under normoxic condition by Alamar blue assay; format: functional, cell-based; conditions: Canis lupus familiaris
Procedure, shortened: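 CAIX-overexpressing or scrambled-vector MDCK cells in DMEM/10% FBS, attached overnight, held 24 h at 21% O2/5% CO2. Drug added (0.5% DMSO vehicle) for 2 h, washed off, then 72 h further normoxic growth. Viability measured by 2 h alamarBlue conversion under normoxia.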

[11] = tested on: MDCK; experiment: Cytotoxicity against carbonic anhydrase 9 knockdown MDCK cells assessed as reduction in cell viability after 2 hrs under hypoxic condition by Alamar blue assay; format: cell-based; conditions: Canis lupus familiaris
Procedure, shortened: (§1)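 MDCK cells transfected with human CAIX (CAIX+) or scrambled control vector (CAIX−), in DMEM/10% FBS, seeded and attached overnight. Medium replaced with pre-equilibrated hypoxic DMEM (0.2% O2, 5% CO2) for 24 h. Compounds in DMSO (0.5%) added for 2 h, then washed off. Cells regrown 72 h in normoxia. Viability read by alamarBlue conversion for 2 h under normoxia.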

[12] = tested on: MDCK; experiment: Cytotoxicity against MDCK cells expressing carbonic anhydrase 9 assessed as reduction in cell viability after 2 hrs under hypoxic condition by Alamar blue assay; format: functional, cell-based; conditions: Canis lupus familiaris; procedure, shortened: as §1
[13] = tested on: HCT-116; experiment: Effect on mitochondrial respiration in human HCT116 cells expressing carbonic anhydrase 9 assessed as reduction in oxygen consumption rate at 0.5 mM […]; format: functional, cell-based
[14] = tested on: MDCK; experiment: Cytotoxicity against MDCK cells expressing carbonic anhydrase 9 assessed as reduction in cell viability at 500 nM pretreated for 1 hr followed by 2 Gy irradiation under normoxic condition by Alamar blue assay; format: functional, cell-based; conditions: Canis lupus familiaris
Procedure, shortened: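 MDCK CAIX+ cells (human CAIX transfected) under normoxia (21% O2, 5% CO2). ATR inhibitors in 0.5% DMSO added 1 h before X-irradiation with 2 Gy. Exposure 72 h total, medium replaced, then 72 h further growth. Viability by 2 h alamarBlue conversion in normoxia.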

[15] = tested on: MDCK; experiment: Cytotoxicity against carbonic anhydrase 9 knockdown MDCK cells assessed as reduction in cell viability at 500 nM pretreated for 1 hr followed by 4 Gy irradiation under anoxic condition by Alamar blue assay; format: cell-based, Canis lupus familiaris; conditions: dog, 0.5 µM
Procedure, shortened: (§2)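 MDCK cells with or without CAIX, pre-exposed 24 h to anoxia (≤0.02% O2, 5% CO2, balance N2) in pre-equilibrated DMEM. ATR inhibitors in 0.5% DMSO added 1 h before 4 Gy X-irradiation. Exposure 72 h total, medium replaced, then 72 h normoxic regrowth. Viability by 2 h alamarBlue in normoxia.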

[16] = tested on: MDCK; experiment: Cytotoxicity against MDCK cells expressing carbonic anhydrase 9 assessed as reduction in cell viability at 500 nM pretreated for 1 hr followed by 4 Gy irradiation under anoxic condition by Alamar blue assay; format: functional, cell-based; conditions: Canis lupus familiaris; procedure, shortened: as §2
[17] = tested on: MDCK; experiment: Cytotoxicity against carbonic anhydrase 9 knockdown MDCK cells assessed as reduction in cell viability at 500 nM pretreated for 72 hrs followed by 72 hrs incubation under normoxic condition by Alamar blue assay; format: cell-based, Canis lupus familiaris; conditions: dog, 0.5 µM
Procedure, shortened: (§3)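 MDCK cells transfected with human CAIX or scrambled vector, normoxia (21% O2, 5% CO2). ATR inhibitors in 0.5% DMSO for 72 h, medium replaced, cells grown a further 72 h. Viability from 2 h alamarBlue conversion in normoxia.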

[18] = tested on: MDCK; experiment: Cytotoxicity against MDCK cells expressing carbonic anhydrase 9 assessed as reduction in cell viability at 500 nM pretreated for 72 hrs followed by 72 hrs incubation under normoxic condition by Alamar blue assay; format: functional, cell-based; conditions: Canis lupus familiaris; procedure, shortened: as §3
[19] = tested on: MDCK; experiment: Cytotoxicity against carbonic anhydrase 9 knockdown MDCK cells assessed as reduction in cell viability at 500 nM after 72 hrs under anoxic condition by Alamar blue assay; format: cell-based, Canis lupus familiaris; conditions: dog, 0.5 µM
Procedure, shortened: (§4)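 MDCK CAIX+ or CAIX− cells, 24 h anoxic preincubation (≤0.02% O2, 5% CO2) in pre-equilibrated DMEM. ATR inhibitors (0.5% DMSO) applied for 72 h without irradiation, then washed off, and 72 h normoxic regrowth. Readout by 2 h alamarBlue conversion under normoxia.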

[20] = tested on: MDCK; experiment: Cytotoxicity against MDCK cells expressing carbonic anhydrase 9 assessed as reduction in cell viability at 500 nM after 72 hrs under anoxic condition by Alamar blue assay; format: functional, cell-based; conditions: Canis lupus familiaris; procedure, shortened: as §4
[21] = tested on: MDCK; experiment: Cytotoxicity against MDCK cells expressing carbonic anhydrase 9 assessed as reduction in cell viability at 50 nM pretreated for 1 hr followed by 2 Gy irradiation under normoxic condition by Alamar blue assay; format: functional, cell-based; conditions: Canis lupus familiaris
Procedure, shortened: (§5)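 ATR inhibitor plus radiation: MDCK CAIX+/CAIX− cells were preconditioned 24 h under normoxia (21% O2) or anoxia (≤0.02% O2). Compound in 0.5% DMSO was added 1 h before X-irradiation, 2 Gy normoxic or 4 Gy anoxic. Total compound exposure was 72 h, then washout and 72 h normoxic regrowth. Readout was 2 h alamarBlue conversion, as relative viability.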

[22] = tested on: MDCK; experiment: Cytotoxicity against carbonic anhydrase 9 knockdown MDCK cells assessed as reduction in cell viability at 50 nM pretreated for 1 hr followed by 4 Gy irradiation under anoxic condition by Alamar blue assay; format: cell-based, Canis lupus familiaris; conditions: dog, 0.05 µM; procedure, shortened: as §5
[23] = tested on: MDCK; experiment: Cytotoxicity against MDCK cells expressing carbonic anhydrase 9 assessed as reduction in cell viability at 50 nM pretreated for 1 hr followed by 4 Gy irradiation under anoxic condition by Alamar blue assay; format: functional, cell-based; conditions: Canis lupus familiaris; procedure, shortened: as §5
[24] = tested on: MDCK; experiment: Cytotoxicity against carbonic anhydrase 9 knockdown MDCK cells assessed as reduction in cell viability at 50 nM pretreated for 72 hrs followed by 72 hrs incubation under normoxic condition by Alamar blue assay; format: cell-based, Canis lupus familiaris; conditions: dog, 0.05 µM
Procedure, shortened: (§6)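 ATR inhibitor without irradiation: MDCK CAIX+ or scrambled-control CAIX− cells were preconditioned 24 h at ≤0.02% O2 (anoxia) or 21% O2. Compound was added in 0.5% DMSO for 72 h, then washed off. Cells regrew 72 h under normoxia, followed by 2 h alamarBlue conversion. Viability is relative to control.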

[25] = tested on: MDCK; experiment: Cytotoxicity against MDCK cells expressing carbonic anhydrase 9 assessed as reduction in cell viability at 50 nM pretreated for 72 hrs followed by 72 hrs incubation under normoxic condition by Alamar blue assay; format: functional, cell-based; conditions: Canis lupus familiaris; procedure, shortened: as §6
[26] = tested on: MDCK; experiment: Cytotoxicity against carbonic anhydrase 9 knockdown MDCK cells assessed as reduction in cell viability at 50 nM after 72 hrs under anoxic condition by Alamar blue assay; format: cell-based, Canis lupus familiaris; conditions: dog, 0.05 µM; procedure, shortened: as §6
[27] = tested on: MDCK; experiment: Cytotoxicity against MDCK cells expressing carbonic anhydrase 9 assessed as reduction in cell viability at 50 nM after 72 hrs under anoxic condition by Alamar blue assay; format: functional, cell-based; conditions: Canis lupus familiaris; procedure, shortened: as §6

Carbonic anhydrase 1, sequence (P00915 whole entry): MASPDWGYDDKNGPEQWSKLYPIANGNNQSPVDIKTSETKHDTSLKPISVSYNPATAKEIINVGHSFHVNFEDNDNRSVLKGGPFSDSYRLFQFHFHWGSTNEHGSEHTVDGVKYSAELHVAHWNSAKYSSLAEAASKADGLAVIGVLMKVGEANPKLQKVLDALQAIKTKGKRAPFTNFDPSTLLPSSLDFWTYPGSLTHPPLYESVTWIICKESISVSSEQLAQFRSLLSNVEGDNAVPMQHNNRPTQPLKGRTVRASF
Carbonic anhydrase 12, sequence (O43570 whole entry): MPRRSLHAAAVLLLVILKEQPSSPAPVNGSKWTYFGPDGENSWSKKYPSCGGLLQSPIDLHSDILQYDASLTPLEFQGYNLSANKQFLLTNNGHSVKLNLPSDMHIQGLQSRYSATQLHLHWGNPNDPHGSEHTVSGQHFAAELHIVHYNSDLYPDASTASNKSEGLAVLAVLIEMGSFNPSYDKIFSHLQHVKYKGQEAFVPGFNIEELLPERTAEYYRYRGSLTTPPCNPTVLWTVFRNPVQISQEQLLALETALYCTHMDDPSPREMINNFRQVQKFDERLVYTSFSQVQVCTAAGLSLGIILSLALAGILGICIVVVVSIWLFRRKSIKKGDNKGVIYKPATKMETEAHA

| SMILES | Ki [1] [µM] | Ki [6] [µM] | Ki [7] [µM] | Ki [8] [µM] | IC50 [9] [µM] | IC50 [10] [µM] | IC50 [11] [µM] | IC50 [12] [µM] | further results |
| --- | --- | --- | --- | --- | --- | --- | --- | --- | --- |
| Cn1nnc2c(C(=O)NCc3ccc(S(N)(=O)=O)cc3)ncn2c1=O | 0.271 |  |  |  |  |  |  |  | IC50 [2]: > 1000 µM; IC50 [3]: > 1000 µM; IC50 [4]: > 1000 µM; IC50 [5]: > 1000 µM |
| O=C(O)CCCc1ccc(N(CCCl)CCCl)cc1 [CHLORAMBUCIL] | > 50 | > 50 | > 50 | > 50 | 93 | > 100 | 100 | > 100 |  |
| Cn1nnc2c(C(=O)Nc3nnc(S(N)(=O)=O)s3)ncn2c1=O | 0.176 |  |  |  |  |  |  |  | IC50 [2]: > 1000 µM; IC50 [3]: > 1000 µM; IC50 [4]: > 1000 µM; IC50 [5]: > 1000 µM |
| NS(=O)(=O)c1ccc(NC(=O)CCCc2ccc(N(CCCl)CCCl)cc2)cc1 | 0.172 | 0.073 | 0.009 | 0.689 | 100 | 87 | 100 | 95 |  |
| Cn1nnc2c(C(=O)NCCc3ccc(S(N)(=O)=O)cc3)ncn2c1=O | 0.0371 |  |  |  |  |  |  |  | IC50 [2]: > 1000 µM; IC50 [3]: > 1000 µM; IC50 [4]: > 1000 µM; IC50 [5]: > 1000 µM |
| NS(=O)(=O)c1ccc(CCNC(=O)CCCc2ccc(N(CCCl)CCCl)cc2)cc1 | 4.61 | 8.4 | 0.45 | 10.2 | 18 | 100 | 18 | 100 |  |
| N=C(N)NC(=N)NCCc1ccccc1 |  |  |  |  |  |  |  |  | Activity [13]: Active |
| NS(=O)(=O)c1ccc(CCNC(=O)OCCCCc2ccc(N(CCCl)CCCl)cc2)cc1 | 3.85 | 5.67 | 0.504 | 13.6 | 89 | 99 | 81 | 100 |  |
| NS(=O)(=O)c1ccc(NC(=O)OCCCCc2ccc(N(CCCl)CCCl)cc2)cc1 | 2.74 | 5.58 | 0.553 | 9.38 | 8 | 56 | 8 | 62 |  |
| NS(=O)(=O)c1ccc(CCNc2n[n+]([O-])c3cc4c(cc3[n+]2[O-])CCC4)cc1 | 0.307 |  |  |  | > 300 | > 300 | > 300 | > 300 |  |
| Nc1n[n+]([O-])c2ccccc2[n+]1[O-] [TIRAPAZAMINE] | > 50 | > 50 | > 50 | > 50 | > 300 | > 300 | < 50 | 95 |  |
| CS(=O)(=O)c1ccc(-c2cnc(N)c(C(=O)Nc3ccccc3)n2)cc1 | > 50 | > 50 | > 50 | > 50 |  |  |  |  | Activity [14]: Active; Activity [15]: Non-Toxic; Activity [16]: Active; Activity [17]: Toxic; Activity [18]: Active; Activity [19]: Toxic; Activity [20]: Active |
| NS(=O)(=O)c1ccc(CCNc2n[n+]([O-])c3ccccc3[n+]2[O-])cc1 | 0.383 |  |  |  | > 300 | > 300 | 300 | > 300 |  |
| CNCc1ccc(-c2cc(-c3nc(-c4ccc(S(=O)(=O)C(C)C)cc4)cnc3NS(N)(=O)=O)on2)cc1 | > 50 | > 50 | > 50 | > 50 |  |  |  |  | Activity [21]: inactive; Activity [22]: Non-Toxic; Activity [23]: inactive; Activity [24]: Toxic; Activity [25]: Active; Activity [26]: Toxic; Activity [27]: Active |
| NS(=O)(=O)c1ccc(CNC(=O)CCCc2ccc(N(CCCl)CCCl)cc2)cc1 | 8.97 | 5.95 | 0.747 | 7.34 | 18 | 98 | 14 | 92 |  |
| NS(=O)(=O)c1ccc(CNC(=O)OCCCCc2ccc(N(CCCl)CCCl)cc2)cc1 | 4.13 | 6.14 | 0.265 | 9.57 | 86 | 98 | 52 | 100 |  |
